Measurements as given in ChEMBL document CHEMBL3593173, “Discovery of novel N-(5-(tert-butyl)isoxazol-3-yl)-N'-phenylurea analogs as potent FLT3 inhibitors and evaluation of their activity against acute myeloid leukemia in vitro and in vivo” (Bioorg Med Chem, 2015).
In brackets after ≈: the same amount, converted by molar mass. Activity calls are given as the source filed them. No cut-off for these calls is given here.

Key:
MV4-11 [1] = assay: Cytotoxicity against human MV4-11 cells incubated for 72 hrs by MTT assay; type: functional, cell-based; settings: MV4-11, 72 h
Method in brief: (§1)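 Leukemia cells were grown with 10% FBS at 37 °C in 5% CO₂; MV4-11 was kept in IMDM. Cells were seeded at 1–4 × 10⁴ per well, and an equal volume of medium containing increasing inhibitor concentrations was added. MTT was added for 2–4 h, formazan was dissolved in DMSO, and OD was read at 570 nm to derive IC50.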

MV4-11 [2] = assay: Inhibition of cell proliferation of FLT3-ITD bearing human MV4-11 cells xenografted in NOD-SCID mouse assessed as reduction in Ki67-positive cells in tumor tissues at 60 mg/kg/day, po qd for 7 days by immunohistochemistry; type: functional, organism-based
Method in brief: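 NOD-SCID mice bearing subcutaneous MV4-11 xenografts were dosed at 60 mg/kg/d by oral gavage, once daily. Tumors were harvested 7 days later. Proliferation was scored by Ki67 immunostaining and apoptosis by TUNEL staining.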

MV4-11 [3] = assay: Induction of apoptosis in human MV4-11 cells assessed as late apoptotic cells level at 100 nM incubated for 48 hrs by Annexin V-FITC labeling based flow cytometry (reference value: 6.61%); type: functional
MV4-11 [4] = assay: Antitumor activity against FLT3-ITD bearing human MV4-11 cells xenografted in NOD-SCID mouse assessed as induction of complete tumor regression at 60 mg/kg/day, po; type: functional, organism-based
Method in brief: (§2)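 MV4-11 cells in exponential growth were washed three times in serum-free medium, resuspended at 1 × 10⁸ cells/mL and injected subcutaneously into NOD-SCID mice aged 5–6 weeks. At 100–200 mm³, tumors were randomized into 4 groups of 6. Dosing was 10, 30 or 60 mg/kg/d, or vehicle (25% PEG400 plus 5% DMSO in water), by oral gavage once daily. Tumor volume was measured every 3 days, and body weight and toxicity signs were monitored.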

[5] = Cmax in Sprague-Dawley rat at 30 mg/kg, po after 15 mins to 24 hrs by HPLC method; type: ADME, organism-based; design: dose 30 mg/kg, route oral; settings: in vivo
Method in brief: (§3)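 Sprague–Dawley rats (n = 3) fasted overnight, then given a single 30 mg/kg oral gavage dose in 25% PEG400, 5% DMSO and 70% distilled water. Heparinized blood was drawn at 15 min, 30 min, 1, 2, 4, 6, 12 and 24 h, and plasma was separated by centrifugation. Plasma levels were measured by liquid–liquid extraction and HPLC.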

MV4-11 [6] = assay: Induction of apoptosis in human MV4-11 cells assessed as early apoptotic cells level at 1 nM incubated for 48 hrs by Annexin V-FITC labeling based flow cytometry (reference value: 3.54%); type: functional
Rattus norvegicus = assay: Volume of distribution at steady state in Sprague-Dawley rat at 30 mg/kg, po after 15 mins to 24 hrs by HPLC method; type: ADME, organism-based; settings: in vivo; method in brief: as §3
MV4-11 [7] = assay: Induction of apoptosis in human MV4-11 cells assessed as necrotic cells level at 100 nM incubated for 48 hrs by Annexin V-FITC labeling based flow cytometry (reference value: 3.76%); type: functional
MV4-11 [8] = assay: Growth inhibition of FLT3-ITD bearing human MV4-11 cells incubated for 72 hrs by MTT assay; type: functional, cell-based; settings: MV4-11, 72 h; method in brief: as §1
Jurkat = assay: Growth inhibition of human Jurkat cells incubated for 72 hrs by MTT assay; type: functional, cell-based; method in brief: as §1
Mus musculus [9] = assay: Toxicity in FLT3-ITD bearing human MV4-11 cells xenografted NOD-SCID mouse assessed as induction of body weight loss at 10 to 60 mg/kg/day, po; type: organism-based; settings: in vivo; method in brief: as §2
HepG2 = assay: Growth inhibition of human HepG2 cells incubated for 72 hrs by MTT assay; type: functional, cell-based; settings: HepG2, 72 h
Method in brief: (§4)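 Non-leukemia lines were grown in RPMI 1640 or DMEM with 10% FBS at 37 °C in 5% CO₂. Cells were seeded at 2–5 × 10³ per well and incubated 24 h, then treated with diluted inhibitors for 72 h. MTT was added for 2–4 h, formazan was dissolved in DMSO, and OD was read at 570 nm to derive IC50.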

MV4-11 [10] = assay: Antitumor activity against FLT3-ITD bearing human MV4-11 cells xenografted in orally dosed NOD-SCID mouse assessed as tumor growth inhibition; type: functional, organism-based; method in brief: as §2
[11] = AUC (0 to 24 hrs) in Sprague-Dawley rat at 30 mg/kg, po after 15 mins to 24 hrs by HPLC method; type: ADME, organism-based; design: dose 30 mg/kg, time < 24 hr, route oral; settings: in vivo; method in brief: as §3
[12] = Solubility in PBS solution; type: physicochemical
K562 = assay: Growth inhibition of human K562 cells incubated for 72 hrs by MTT assay; type: functional, cell-based; settings: K562, 72 h; method in brief: as §1
MV4-11 [13] = assay: Induction of apoptosis in FLT3-ITD bearing human MV4-11 cells xenografted in NOD-SCID mouse at 60 mg/kg/day, po qd for 7 days by TUNEL assay
MV4-11 [14] = assay: Induction of apoptosis in human MV4-11 cells assessed as viable cells at 1 nM incubated for 48 hrs by Annexin V-FITC labeling based flow cytometry (reference value: 86.1%); type: functional; settings: MV4-11, 48 h, read-out: Activity
MV4-11 [15] = assay: Induction of apoptosis in human MV4-11 cells incubated for 48 hrs by Annexin V-FITC labeling based flow cytometry; type: functional, cell-based
Mus musculus [16] = assay: Toxicity in FLT3-ITD bearing human MV4-11 cells xenografted NOD-SCID mouse assessed as induction of toxicity signs at 10 to 60 mg/kg/day, po; type: organism-based; settings: in vivo; method in brief: as §2
U-937 = assay: Growth inhibition of human U937 cells incubated for 72 hrs by MTT assay; type: functional, cell-based; settings: U-937, 72 h; method in brief: as §1
[17] = Solubility in water; type: physicochemical
MV4-11 [18] = assay: Induction of apoptosis in human MV4-11 cells assessed as late apoptotic cells level at 1 nM incubated for 48 hrs by Annexin V-FITC labeling based flow cytometry (reference value: 6.61%); type: functional
MV4-11 [19] = assay: Induction of apoptosis in human MV4-11 cells assessed as early apoptotic cells level at 10 nM incubated for 48 hrs by Annexin V-FITC labeling based flow cytometry (reference value: 3.54%); type: functional
[20] = Growth inhibition of human PANC1 cells incubated for 72 hrs by MTT assay; type: functional, cell-based; settings: PANC-1, 72 h; method in brief: as §4
[21] = Apparent half life in Sprague-Dawley rat at 30 mg/kg, po after 15 mins to 24 hrs by HPLC method; type: ADME, organism-based; settings: in vivo, read-out: t1/2(app) (converted); method in brief: as §3
MV4-11 [22] = assay: Antitumor activity against FLT3-ITD bearing human MV4-11 cells xenografted in NOD-SCID mouse assessed as tumor growth inhibition at 10 mg/kg/day, po; type: functional; settings: MV4-11, po, read-out: TGI; method in brief: as §2
MV4-11 [23] = assay: Induction of apoptosis in human MV4-11 cells assessed as early apoptotic cells level at 100 nM incubated for 48 hrs by Annexin V-FITC labeling based flow cytometry (reference value: 3.54%); type: functional
[24] = Growth inhibition of human A875 cells incubated for 72 hrs by MTT assay; type: functional, cell-based; settings: A875, 72 h; method in brief: as §4
MV4-11 [25] = assay: Antitumor activity against FLT3-ITD bearing human MV4-11 cells xenografted in NOD-SCID mouse assessed as tumor growth inhibition at 30 mg/kg/day, po; type: functional; settings: MV4-11, po, read-out: TGI; method in brief: as §2
MV4-11 [26] = assay: Induction of apoptosis in human MV4-11 cells assessed as late apoptotic cells level at 10 nM incubated for 48 hrs by Annexin V-FITC labeling based flow cytometry (reference value: 6.61%); type: functional
U-251 = assay: Growth inhibition of human U251 cells incubated for 72 hrs by MTT assay; type: functional, cell-based; settings: U-251, 72 h; method in brief: as §4
THP-1 = assay: Growth inhibition of human THP1 cells incubated for 72 hrs by MTT assay; type: functional, cell-based; settings: THP-1, 72 h; method in brief: as §1
A549 = assay: Growth inhibition of human A549 cells incubated for 72 hrs by MTT assay; type: functional, cell-based; settings: A549, 72 h; method in brief: as §4
HCT-116 = assay: Growth inhibition of human HCT116 cells incubated for 72 hrs by MTT assay; type: functional, cell-based; settings: HCT-116, 72 h; method in brief: as §4
MV4-11 [27] = assay: Induction of apoptosis in human MV4-11 cells assessed as viable cells at 10 nM incubated for 48 hrs by Annexin V-FITC labeling based flow cytometry (reference value: 86.1%); type: functional; settings: MV4-11, 48 h, read-out: Activity
[28] = Solubility in MeOH solution; type: physicochemical
MV4-11 [29] = assay: Induction of apoptosis in human MV4-11 cells assessed as necrotic cells level at 10 nM incubated for 48 hrs by Annexin V-FITC labeling based flow cytometry (reference value: 3.76%); type: functional
MV4-11 [30] = assay: Effect on FLT3 protein expression in human MV4-11 cells at 1 to 100 nM incubated for 2 hrs by Western blotting method; type: cell-based; settings: mv4-11, 2 h, 0.1 µM
Method in brief: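 MV4-11 cells were treated with increasing concentrations for 2 h at 37 °C, washed in ice-cold PBS and lysed in RIPA buffer with 1% protease cocktail. Lysates were cleared at 13,000 rpm for 15 min at 4 °C, run on 5–10% polyacrylamide gels and transferred to PVDF. Blots were probed with anti-FLT3, anti-p-FLT3 and anti-β-actin, then an HRP secondary antibody.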

[31] = Solubility in EtOH solution; type: physicochemical
MV4-11 [32] = assay: Induction of apoptosis in human MV4-11 cells assessed as viable cells at 100 nM incubated for 48 hrs by Annexin V-FITC labeling based flow cytometry (reference value: 86.1%); type: functional; settings: MV4-11, 48 h, read-out: Activity
[33] = Solubility in SPSS; type: physicochemical
[34] = Clearance in Sprague-Dawley rat at 30 mg/kg, po after 15 mins to 24 hrs by HPLC method; type: ADME, organism-based; settings: in vivo; method in brief: as §3
MV4-11 [35] = assay: Induction of apoptosis in human MV4-11 cells assessed as necrotic cells level at 1 nM incubated for 48 hrs by Annexin V-FITC labeling based flow cytometry (reference value: 3.76%); type: functional
MCF7 = assay: Growth inhibition of human MCF7 cells incubated for 72 hrs by MTT assay; type: functional, cell-based; settings: MCF7, 72 h; method in brief: as §4

CC(C)(C)c1cc(NC(=O)Nc2ccc(-c3cc4ccccc4s3)cc2)no1
IC50 (MV4-11 [1]): > 900 nM

CC(C)(C)c1cc(NC(=O)Nc2ccc(-c3cn4cc(Br)ccc4n3)cc2)no1
IC50 (MV4-11 [1]): 44.5 nM

COc1ccn2cc(-c3ccc(NC(=O)Nc4cc(C(C)(C)C)on4)cc3)nc2c1
inhibition (MV4-11 [2]): Active
Activity (MV4-11 [3]): 23%
Activity (MV4-11 [4]): Active
Cmax [5]: 3290 ng/mL
Activity (MV4-11 [6]): 3.86%
Vdss (Rattus norvegicus): 14.12 L/kg
Activity (MV4-11 [7]): 15.3%
IC50 (MV4-11 [8]): 3 nM
IC50 (Jurkat): > 20000 nM
Activity (Mus musculus [9]): Non-toxic
IC50 (HepG2): > 20000 nM
TGI (MV4-11 [10]): Dose-dependent effect
AUC(0-t) at 24 h [11]: 14300 ng·h/mL
solubility [12]: 36.6 µg/mL (≈ 90.3 µM)
IC50 (K562): > 20000 nM
Activity (MV4-11 [13]): Active
viability at 0.001 µM (MV4-11 [14]): 78.7%
Activity (MV4-11 [15]): Dose-dependent effect
Activity (Mus musculus [16]): Non-toxic
IC50 (U-937): > 20000 nM
solubility [17]: 304 µg/mL (≈ 749 µM)
Activity (MV4-11 [18]): 12.1%
Activity (MV4-11 [19]): 7.42%
IC50 [20]: > 20000 nM
half-life [21]: 4.86 h
inhibition in vivo at 10 mg/kg/day (MV4-11 [22]): 51%
Activity (MV4-11 [23]): 6.88%
IC50 [24]: > 20000 nM
inhibition in vivo at 30 mg/kg/day (MV4-11 [25]): 87%
Activity (MV4-11 [26]): 18.6%
IC50 (U-251): > 20000 nM
IC50 (THP-1): 3370 nM
IC50 (A549): 5610 nM
IC50 (HCT-116): > 20000 nM
IC50 (MV4-11 [1]): 2.84 nM
viability at 0.01 µM (MV4-11 [27]): 63.2%
solubility [28]: 7460 µg/mL (≈ 18400 µM)
Activity (MV4-11 [29]): 10.8%
Activity (MV4-11 [30]): Non-toxic
solubility [31]: 3150 µg/mL (≈ 7770 µM)
viability at 0.1 µM (MV4-11 [32]): 54.8%
solubility [33]: 1.47 µg/mL (≈ 3.63 µM)
CL/F [34]: 33.5 mL/min/kg
Activity (MV4-11 [35]): 5.34%
IC50 (MCF7): > 20000 nM

CC(C)(C)c1cc(NC(=O)Nc2ccc(-c3cn4cccc(C(F)(F)F)c4n3)cc2)no1
IC50 (MV4-11 [1]): > 900 nM

CC(C)(C)c1cc(NC(=O)Nc2ccc(-c3cn4cccc(Cl)c4n3)cc2)no1
IC50 (MV4-11 [1]): 353 nM

CC(C)(C)c1cc(NC(=O)Nc2ccc(-c3cn4cc(C5CC5)ccc4n3)cc2)no1
IC50 (MV4-11 [1]): 15.8 nM

CC(=O)Oc1ccn2cc(-c3ccc(NC(=O)Nc4cc(C(C)(C)C)on4)cc3)nc2c1
IC50 (MV4-11 [1]): 29.4 nM
